Test results taken from ChEMBL document CHEMBL1139946, “1-Aryl-4,6-dihydropyrazolo[4,3-d][1]benzazepin-5(1H)-ones: a new class of antiproliferative agents with selectivity for human leukemia and breast cancer cell lines” (Eur J Med Chem, 2007).

Experiments:
[1] = target: Insulin-like growth factor 1 receptor (Homo sapiens) (UniProt P08069); assay: Inhibition of IGF1R at 10 uM
[2] = target: Hepatocyte growth factor receptor (Homo sapiens) (UniProt P08581); assay: Inhibition of MET at 10 uM
SF-268 = assay: Antiproliferative activity against human SF268 cells at 100 uM after 48 hrs relative to control; format: functional; settings: SF-268, 48 h
Method in brief: (§1)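 NCI three-cell-line prescreen (MCF7 breast, NCI-H460 non-small cell lung, SF-268 CNS). Cells inoculated and preincubated in microtiter plates, then exposed to test agent at 10^-4 M for 48 h. Alamar blue end-point read-out. Growth of treated cells expressed as percent of untreated control cells.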

[3] = target: Aurora kinase B (Homo sapiens) (UniProt Q96GD4); assay: Inhibition of aurora B at 10 uM
Sequence of Aurora kinase B (Homo sapiens) (Q96GD4 whole entry): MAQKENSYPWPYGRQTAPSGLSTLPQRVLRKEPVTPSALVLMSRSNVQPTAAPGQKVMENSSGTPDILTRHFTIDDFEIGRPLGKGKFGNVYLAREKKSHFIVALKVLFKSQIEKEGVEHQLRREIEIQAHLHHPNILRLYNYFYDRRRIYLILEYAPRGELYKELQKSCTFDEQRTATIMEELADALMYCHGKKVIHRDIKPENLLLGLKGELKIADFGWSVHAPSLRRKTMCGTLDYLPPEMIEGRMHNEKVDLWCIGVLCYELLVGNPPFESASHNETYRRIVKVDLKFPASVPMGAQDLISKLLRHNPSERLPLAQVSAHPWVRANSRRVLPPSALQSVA

[4] = target: Vascular endothelial growth factor receptor 3 (Homo sapiens, UniProt P35916); assay: Inhibition of VEGFR3 at 10 uM
[5] = target: T1, Aurora kinase A (Homo sapiens) (UniProt O14965); assay: Inhibition of aurora A at 10 uM
T1 sequence (whole entry): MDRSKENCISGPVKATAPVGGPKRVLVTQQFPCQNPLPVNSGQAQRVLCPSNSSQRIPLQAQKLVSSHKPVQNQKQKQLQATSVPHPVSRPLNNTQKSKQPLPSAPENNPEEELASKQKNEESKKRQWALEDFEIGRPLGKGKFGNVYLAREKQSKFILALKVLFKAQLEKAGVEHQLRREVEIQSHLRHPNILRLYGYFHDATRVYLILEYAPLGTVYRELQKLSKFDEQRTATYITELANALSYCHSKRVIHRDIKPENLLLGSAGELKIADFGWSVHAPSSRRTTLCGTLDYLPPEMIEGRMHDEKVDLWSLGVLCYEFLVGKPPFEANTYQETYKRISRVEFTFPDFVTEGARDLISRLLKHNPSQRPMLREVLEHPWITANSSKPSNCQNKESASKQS

MCF7 = assay: Antiproliferative activity against human MCF7 cells at 100 uM after 48 hrs relative to control; format: functional; settings: MCF7, 48 h; method in brief: as §1
[6] = target: T2, Serine/threonine-protein kinase PLK4 (Homo sapiens) (UniProt O00444); assay: Inhibition of SAK at 10 uM
T2 sequence (whole entry): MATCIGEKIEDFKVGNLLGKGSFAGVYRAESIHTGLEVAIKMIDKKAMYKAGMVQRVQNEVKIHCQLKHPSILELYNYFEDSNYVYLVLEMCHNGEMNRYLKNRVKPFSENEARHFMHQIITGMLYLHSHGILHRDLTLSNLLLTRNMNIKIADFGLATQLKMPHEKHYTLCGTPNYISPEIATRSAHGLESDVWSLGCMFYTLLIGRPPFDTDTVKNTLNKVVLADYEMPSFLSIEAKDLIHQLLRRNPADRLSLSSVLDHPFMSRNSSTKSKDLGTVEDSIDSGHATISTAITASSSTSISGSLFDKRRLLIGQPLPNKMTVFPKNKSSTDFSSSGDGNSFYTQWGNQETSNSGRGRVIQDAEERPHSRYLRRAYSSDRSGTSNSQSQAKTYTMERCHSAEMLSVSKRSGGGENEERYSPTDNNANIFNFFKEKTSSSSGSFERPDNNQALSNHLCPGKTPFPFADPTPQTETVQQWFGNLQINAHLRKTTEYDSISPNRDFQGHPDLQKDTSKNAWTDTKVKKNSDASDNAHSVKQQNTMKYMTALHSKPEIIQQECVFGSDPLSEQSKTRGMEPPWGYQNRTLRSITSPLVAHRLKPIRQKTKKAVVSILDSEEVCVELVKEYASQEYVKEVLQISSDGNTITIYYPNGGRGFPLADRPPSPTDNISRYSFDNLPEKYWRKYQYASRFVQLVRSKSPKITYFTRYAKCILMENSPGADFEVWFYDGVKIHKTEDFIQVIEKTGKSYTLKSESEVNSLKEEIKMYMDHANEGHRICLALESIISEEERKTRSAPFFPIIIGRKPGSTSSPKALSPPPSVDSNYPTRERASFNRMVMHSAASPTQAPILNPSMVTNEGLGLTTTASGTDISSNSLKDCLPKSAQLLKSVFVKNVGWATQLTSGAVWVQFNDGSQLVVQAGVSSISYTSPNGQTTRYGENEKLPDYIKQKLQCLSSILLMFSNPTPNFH

[7] = target: 3-phosphoinositide-dependent protein kinase 1 (Homo sapiens) (UniProt O15530); assay: Inhibition of PDK1 at 10 uM
Sequence of 3-phosphoinositide-dependent protein kinase 1 (Homo sapiens) (O15530 whole entry, looked up): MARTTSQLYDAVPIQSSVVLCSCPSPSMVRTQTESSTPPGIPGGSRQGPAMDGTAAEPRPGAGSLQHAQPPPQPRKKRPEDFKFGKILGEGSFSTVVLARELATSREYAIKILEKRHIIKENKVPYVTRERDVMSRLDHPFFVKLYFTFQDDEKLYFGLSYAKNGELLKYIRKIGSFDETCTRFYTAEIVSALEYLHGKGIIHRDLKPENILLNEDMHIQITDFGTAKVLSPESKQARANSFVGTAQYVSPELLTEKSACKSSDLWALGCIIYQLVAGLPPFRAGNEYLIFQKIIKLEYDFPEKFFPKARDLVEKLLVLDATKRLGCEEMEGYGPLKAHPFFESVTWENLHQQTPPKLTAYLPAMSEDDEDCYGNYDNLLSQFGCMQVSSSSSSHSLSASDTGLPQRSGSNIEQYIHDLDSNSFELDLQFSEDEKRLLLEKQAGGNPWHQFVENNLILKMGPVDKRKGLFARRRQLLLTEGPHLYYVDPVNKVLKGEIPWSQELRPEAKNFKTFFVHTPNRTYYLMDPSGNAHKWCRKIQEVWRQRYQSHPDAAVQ

NCI-H460 = assay: Antiproliferative activity against human NCI-H460 cells at 100 uM after 48 hrs relative to control; format: functional; settings: NCI-H460, 48 h; method in brief: as §1
[8] = target: Proto-oncogene tyrosine-protein kinase Src (Homo sapiens) (UniProt P12931); assay: Inhibition of SRC at 10 uM
Sequence of Proto-oncogene tyrosine-protein kinase Src (Homo sapiens) (P12931 2-536 limits assumed): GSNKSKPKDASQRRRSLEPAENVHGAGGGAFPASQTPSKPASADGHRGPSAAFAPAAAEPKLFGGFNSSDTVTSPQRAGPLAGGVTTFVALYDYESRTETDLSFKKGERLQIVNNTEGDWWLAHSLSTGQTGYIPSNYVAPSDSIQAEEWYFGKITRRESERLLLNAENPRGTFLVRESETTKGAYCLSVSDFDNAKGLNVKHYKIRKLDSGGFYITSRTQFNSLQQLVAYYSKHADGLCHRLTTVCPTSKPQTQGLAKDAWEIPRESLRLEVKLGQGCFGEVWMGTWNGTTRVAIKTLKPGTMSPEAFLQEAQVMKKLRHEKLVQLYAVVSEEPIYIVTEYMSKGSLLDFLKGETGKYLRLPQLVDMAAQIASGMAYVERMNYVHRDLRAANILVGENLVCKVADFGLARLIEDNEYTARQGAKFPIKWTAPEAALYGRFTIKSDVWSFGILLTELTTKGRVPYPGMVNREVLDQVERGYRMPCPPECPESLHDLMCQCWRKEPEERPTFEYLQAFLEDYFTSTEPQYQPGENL

[9] = target: T3, NUAK family SNF1-like kinase 1 (Homo sapiens) (UniProt O60285); assay: Inhibition of ARK5 at 10 uM
T3 sequence (whole entry): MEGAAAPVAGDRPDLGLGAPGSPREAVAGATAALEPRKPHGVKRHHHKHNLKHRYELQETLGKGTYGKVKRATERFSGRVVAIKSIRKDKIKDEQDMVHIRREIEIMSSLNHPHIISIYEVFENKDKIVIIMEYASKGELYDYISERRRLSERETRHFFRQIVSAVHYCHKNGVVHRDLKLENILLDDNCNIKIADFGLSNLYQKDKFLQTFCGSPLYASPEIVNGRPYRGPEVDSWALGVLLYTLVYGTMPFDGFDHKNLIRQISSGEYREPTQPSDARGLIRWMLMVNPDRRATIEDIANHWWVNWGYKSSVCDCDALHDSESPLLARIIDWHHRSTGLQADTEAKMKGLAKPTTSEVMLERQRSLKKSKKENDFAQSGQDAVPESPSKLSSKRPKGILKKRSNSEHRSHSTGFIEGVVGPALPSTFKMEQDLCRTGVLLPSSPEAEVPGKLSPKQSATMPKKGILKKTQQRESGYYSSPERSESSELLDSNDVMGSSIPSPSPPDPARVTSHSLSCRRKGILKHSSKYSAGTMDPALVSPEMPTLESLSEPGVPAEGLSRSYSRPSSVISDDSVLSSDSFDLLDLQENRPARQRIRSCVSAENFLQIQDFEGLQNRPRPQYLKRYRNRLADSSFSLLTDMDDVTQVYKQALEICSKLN

Homo sapiens [10] = species on record: Homo sapiens; assay: Inhibition of CDK4/cyclinD1 at 10 uM
[11] = target: Focal adhesion kinase 1 (Homo sapiens) (UniProt Q05397); assay: Inhibition of FAK at 10 uM
Sequence of Focal adhesion kinase 1 (Homo sapiens) (Q05397 2-1052 limits assumed): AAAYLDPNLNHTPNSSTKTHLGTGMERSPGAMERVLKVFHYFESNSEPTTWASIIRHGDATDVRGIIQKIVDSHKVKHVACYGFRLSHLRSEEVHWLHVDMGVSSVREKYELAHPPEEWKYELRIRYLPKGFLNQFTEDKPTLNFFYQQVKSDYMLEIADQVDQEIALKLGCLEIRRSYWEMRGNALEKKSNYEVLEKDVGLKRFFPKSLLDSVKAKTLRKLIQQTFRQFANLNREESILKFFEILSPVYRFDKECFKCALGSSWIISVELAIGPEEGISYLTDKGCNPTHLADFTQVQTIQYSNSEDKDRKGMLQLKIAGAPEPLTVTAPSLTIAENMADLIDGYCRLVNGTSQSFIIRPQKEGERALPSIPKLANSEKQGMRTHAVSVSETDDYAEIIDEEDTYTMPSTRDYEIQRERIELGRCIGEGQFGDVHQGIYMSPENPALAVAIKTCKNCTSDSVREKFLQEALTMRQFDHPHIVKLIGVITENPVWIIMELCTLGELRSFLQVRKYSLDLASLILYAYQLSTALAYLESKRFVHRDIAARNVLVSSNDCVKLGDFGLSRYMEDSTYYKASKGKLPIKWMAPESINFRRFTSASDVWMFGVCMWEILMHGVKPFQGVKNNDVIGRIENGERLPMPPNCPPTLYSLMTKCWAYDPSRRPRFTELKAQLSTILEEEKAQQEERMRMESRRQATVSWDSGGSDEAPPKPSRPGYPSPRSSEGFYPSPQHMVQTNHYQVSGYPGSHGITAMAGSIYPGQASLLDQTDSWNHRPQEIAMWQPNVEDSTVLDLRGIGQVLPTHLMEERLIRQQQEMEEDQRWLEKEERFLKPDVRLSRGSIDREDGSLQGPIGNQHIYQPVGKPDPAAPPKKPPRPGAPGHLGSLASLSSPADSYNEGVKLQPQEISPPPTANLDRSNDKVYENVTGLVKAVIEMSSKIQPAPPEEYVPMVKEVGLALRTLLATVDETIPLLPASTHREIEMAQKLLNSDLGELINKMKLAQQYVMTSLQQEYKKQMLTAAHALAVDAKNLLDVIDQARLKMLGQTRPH

Homo sapiens [12] = species on record: Homo sapiens; assay: Inhibition of CK2-alpha1 at 10 uM

Sequence of Insulin-like growth factor 1 receptor (Homo sapiens) (P08069 31-736 limits assumed): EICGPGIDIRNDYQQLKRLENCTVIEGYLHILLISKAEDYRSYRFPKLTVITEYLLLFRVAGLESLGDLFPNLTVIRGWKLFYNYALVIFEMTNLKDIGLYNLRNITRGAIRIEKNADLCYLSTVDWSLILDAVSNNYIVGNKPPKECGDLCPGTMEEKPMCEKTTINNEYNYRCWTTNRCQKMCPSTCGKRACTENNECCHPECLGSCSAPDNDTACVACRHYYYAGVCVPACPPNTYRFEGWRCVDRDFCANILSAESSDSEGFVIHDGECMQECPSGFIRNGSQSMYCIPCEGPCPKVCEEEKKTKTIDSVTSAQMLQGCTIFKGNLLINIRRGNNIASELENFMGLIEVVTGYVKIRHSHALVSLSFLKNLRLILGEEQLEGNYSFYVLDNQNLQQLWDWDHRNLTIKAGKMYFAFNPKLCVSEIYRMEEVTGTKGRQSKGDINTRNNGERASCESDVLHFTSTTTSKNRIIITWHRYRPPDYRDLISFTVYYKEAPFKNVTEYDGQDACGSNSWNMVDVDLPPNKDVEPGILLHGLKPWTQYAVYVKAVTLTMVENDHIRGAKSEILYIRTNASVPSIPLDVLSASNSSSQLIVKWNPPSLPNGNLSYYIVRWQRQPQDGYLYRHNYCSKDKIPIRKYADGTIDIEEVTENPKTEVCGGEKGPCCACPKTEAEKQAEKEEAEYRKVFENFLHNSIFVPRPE
Sequence of Insulin-like growth factor 1 receptor (Homo sapiens) (P08069 741-1367 limits assumed): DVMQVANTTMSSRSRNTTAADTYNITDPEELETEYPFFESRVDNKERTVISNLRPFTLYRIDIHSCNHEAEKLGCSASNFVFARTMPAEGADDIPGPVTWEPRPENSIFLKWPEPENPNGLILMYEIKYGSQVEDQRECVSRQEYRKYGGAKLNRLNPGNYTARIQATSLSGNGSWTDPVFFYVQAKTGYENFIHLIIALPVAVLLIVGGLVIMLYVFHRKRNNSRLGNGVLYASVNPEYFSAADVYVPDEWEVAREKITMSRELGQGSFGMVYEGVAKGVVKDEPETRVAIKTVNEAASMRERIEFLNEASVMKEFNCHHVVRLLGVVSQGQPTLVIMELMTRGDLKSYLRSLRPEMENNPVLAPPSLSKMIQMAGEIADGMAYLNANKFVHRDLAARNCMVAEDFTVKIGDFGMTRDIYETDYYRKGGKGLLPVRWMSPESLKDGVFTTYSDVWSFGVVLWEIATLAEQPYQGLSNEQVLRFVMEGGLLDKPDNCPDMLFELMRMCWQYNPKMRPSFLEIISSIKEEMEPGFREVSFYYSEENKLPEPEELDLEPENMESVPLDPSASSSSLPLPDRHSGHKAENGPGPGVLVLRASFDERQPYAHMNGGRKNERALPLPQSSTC

SMILES | inhibition [1] [%] | inhibition [2] [%] | growth, % of control at 100 µM (SF-268) [%] | inhibition [3] [%] | inhibition [4] [%] | inhibition [5] [%] | growth, % of control at 100 µM (MCF7) [%] | inhibition [6] [%] | inhibition [7] [%] | growth, % of control at 100 µM (NCI-H460) [%] | inhibition [8] [%] | inhibition [9] [%] | inhibition (Homo sapiens [10]) [%] | inhibition [11] [%] | inhibition (Homo sapiens [12]) [%]
O=C1Cc2cnn(-c3ccc(Br)cc3)c2-c2ccccc2N1 | < 40 | < 40 | 98 | < 40 | < 40 | < 40 | 51 | < 40 | < 40 | 32 | < 40 | < 40 | < 40 | < 40 | < 40
O=C1Cc2cnn(-c3ccccc3)c2-c2ccccc2N1 | < 40 | < 40 | 90 | < 40 | < 40 | < 40 | 55 | < 40 | < 40 | 33 | < 40 | < 40 | < 40 | < 40 | < 40
O=C1Cc2cnn(-c3cc(Cl)cc(Cl)c3)c2-c2ccccc2N1 | < 40 | < 40 | 62 | < 40 | < 40 | < 40 | 40 | < 40 | < 40 | 21 | < 40 | < 40 | < 40 | < 40 | < 40
O=C1Cc2cnn(-c3ccccc3Cl)c2-c2ccccc2N1 | < 40 | < 40 | 71 | < 40 | < 40 | < 40 | 66 | < 40 | < 40 | 53 | < 40 | < 40 | < 40 | < 40 | < 40
O=C1Cc2cnn(-c3cccc(Cl)c3)c2-c2ccccc2N1 | < 40 | < 40 | 101 | < 40 | < 40 | < 40 | 64 | < 40 | < 40 | 39 | < 40 | < 40 | > 40 | < 40 | < 40
Cc1ccccc1-n1ncc2c1-c1ccccc1NC(=O)C2 | < 40 | < 40 | 98 | < 40 | < 40 | < 40 | 64 | < 40 | < 40 | 49 | < 40 | < 40 | < 40 | < 40 | < 40
O=C1Cc2cnn(-c3ccc(C(F)(F)F)cc3)c2-c2ccccc2N1 | < 40 | < 40 |  | < 40 | < 40 | < 40 | 52 | < 40 | < 40 | 28 | < 40 | < 40 | < 40 | < 40 | < 40
O=C1Cc2cnn(-c3ccc(F)cc3F)c2-c2ccccc2N1 | < 40 | < 40 | 98 | < 40 | < 40 | < 40 | 61 | < 40 | < 40 | 41 | < 40 | < 40 | < 40 | < 40 | < 40
O=C1Cc2cnn(-c3ccccc3Br)c2-c2ccccc2N1 | < 40 | < 40 | 87 | < 40 | < 40 | < 40 | 69 | < 40 | < 40 | 44 | < 40 | < 40 | < 40 | < 40 | < 40
Cc1ccc(-n2ncc3c2-c2ccccc2NC(=O)C3)cc1 | < 40 | < 40 | 95 | < 40 | < 40 | < 40 | 57 | < 40 | < 40 | 29 | < 40 | < 40 | < 40 | < 40 | < 40
CC(C)(C)c1ccc(-n2ncc3c2-c2ccccc2NC(=O)C3)cc1 | < 40 | < 40 |  | < 40 |  | < 40 | 130 | < 40 | < 40 | 11 | < 40 | < 40 | < 40 | < 40 | < 40
O=C1Cc2cnn(-c3ccc([N+](=O)[O-])cc3)c2-c2ccccc2N1 | < 40 | < 40 | 62 | < 40 | < 40 | < 40 | 55 | < 40 | < 40 | 62 | < 40 | < 40 | < 40 | < 40 | < 40
